Reference: ChEMBL document CHEMBL1649120, “Differential effects of inhibiting chitin and 1,3-{beta}-D-glucan synthesis in ras and calcineurin mutants of Aspergillus fumigatus” (2009)
The source made the active and inactive calls. The calls are words filed in the database; no cut-off is given here. *1 amine or outer side, *2 acyl side, *3 side chain or, on linkers, in order; H or OH if unused. Where a SMILES comes first, the peptide text is derived from it. Bridges are numbered along the chain shown (N, C = ends). [ ]: non-standard residue; d: D form. The star is where a group is joined. hTyr(3S-OH,4S-OH,3'-OSO3H) = N[C@H](C(=O)O)[C@H](O)[C@@H](O)c1ccc(O)c(OS(=O)(=O)O)c1; pTerphenylCO(4''-OnC5H11) = CCCCCOc1ccc(-c2ccc(-c3ccc(C(=O)*)cc3)cc2)cc1; Orn(4R-OH,5R-OH) = O=C([C@H](C[C@@H](O)[C@@H](O)N[*:3])N[*:1])[*:2]; hTyr(3S-OH,4S-OH) = N[C@H](C(=O)O)[C@H](O)[C@@H](O)c1ccc(O)cc1; Pro(3S-OH,4S-Me) = C[C@H]1CN[C@H](C(=O)O)[C@H]1O; X1 = CCCCCOc1ccc(-c2cc(-c3ccc(C(=O)*)cc3)no2)cc1; Gln(3R-OH) = NC(=O)C[C@@H](O)[C@H](N)C(=O)O; Hyp = O=C(O)[C@@H]1C[C@@H](O)CN1

Key:
Aspergillus fumigatus [1] = experiment: Antifungal activity against Aspergillus fumigatus Af293 assessed as abnormal hyphal growth by CLSI method; format: functional; conditions: read-out: MEC
Procedure, shortened: (§1)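 MEC by CLSI broth microdilution in RPMI 1640. Conidia were incubated with or without drug for 48 h at 37°C, in triplicate.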

Aspergillus fumigatus [2] = experiment: Antifungal activity against cnaA deficient Aspergillus fumigatus Af293 assessed as abnormal hyphal growth by CLSI method; format: functional; conditions: read-out: MEC; procedure, shortened: as §1
Aspergillus fumigatus [3] = experiment: Antifungal activity against Aspergillus fumigatus Af293 expressing cnaA gene assessed as abnormal hyphal growth by CLSI method; format: functional; conditions: read-out: MEC; procedure, shortened: as §1
Aspergillus fumigatus [4] = experiment: Antifungal activity against crzA deficient Aspergillus fumigatus Af293 assessed as abnormal hyphal growth by CLSI method; format: functional; conditions: read-out: MEC; procedure, shortened: as §1
Aspergillus fumigatus [5] = experiment: Antifungal activity against Aspergillus fumigatus Af293 expressing crzA gene assessed as abnormal hyphal growth by CLSI method; format: functional; conditions: read-out: MEC; procedure, shortened: as §1
Aspergillus fumigatus [6] = experiment: Antifungal activity against Aspergillus fumigatus H237 assessed as abnormal hyphal growth by CLSI method; format: functional; conditions: read-out: MEC; procedure, shortened: as §1
Aspergillus fumigatus [7] = experiment: Antifungal activity against rasA deficient Aspergillus fumigatus H237 assessed as abnormal hyphal growth by CLSI method; format: functional; conditions: read-out: MEC; procedure, shortened: as §1
Aspergillus fumigatus [8] = experiment: Antifungal activity against Aspergillus fumigatus H237 expressing rasA gene assessed as abnormal hyphal growth by CLSI method; format: functional; conditions: read-out: MEC; procedure, shortened: as §1
Aspergillus fumigatus [9] = experiment: Antifungal activity against Aspergillus fumigatus H237 expressing dominant-active rasA gene assessed as abnormal hyphal growth by CLSI method; format: functional; conditions: read-out: MEC; procedure, shortened: as §1
Aspergillus fumigatus [10] = experiment: Antifungal activity against cnaA deficient Aspergillus fumigatus Af293 assessed as inhibition of hyphal growth at germling stage at 1 ug/ml by CLSI method; format: functional, organism-based
Procedure, shortened: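 Conidia were grown as for CLSI susceptibility testing in RPMI 1640 with or without echinocandin (1 μg/ml) for 48 h at 37°C. Hyphal morphology was then examined by bright-field microscopy.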

Aspergillus fumigatus [11] = experiment: Antifungal activity against rasA deficient Aspergillus fumigatus H237 assessed as decrease in 1, 3-beta-D-glucan cell wall content at 1 ug/ml by aniline blue assay; format: functional, organism-based
Procedure, shortened: (§2)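 10⁶ conidia/ml were grown in RPMI 1640 with or without drug for 48 h at 37°C, 250 rpm. Hyphae were washed in 0.1 M NaOH and lyophilized. 5 mg was taken into 1 M NaOH, sonicated and heated at 52°C for 30 min. Aniline blue mix (pH 9.5) was added for 30 min at 52°C. Fluorescence was read at ex 405/em 460 nm against a curdlan standard curve. Results are % change in RFU/mg versus untreated wild type, from five independent experiments.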

Aspergillus fumigatus [12] = experiment: Antifungal activity against cnaA deficient Aspergillus fumigatus Af293 assessed as decrease in 1, 3-beta-D-glucan cell wall content at 1 ug/ml by aniline blue assay; format: functional, organism-based; procedure, shortened: as §2
Aspergillus fumigatus [13] = experiment: Antifungal activity against crzA deficient Aspergillus fumigatus Af293 assessed as decrease in 1, 3-beta-D-glucan cell wall content at 1 ug/ml by aniline blue assay; format: functional, organism-based; procedure, shortened: as §2
Aspergillus fumigatus [14] = experiment: Antifungal activity against Aspergillus fumigatus Af293 assessed as decrease in 1, 3-beta-D-glucan cell wall content at 1 ug/ml after 48 hrs by aniline blue assay; format: functional, organism-based; procedure, shortened: as §2
Aspergillus fumigatus [15] = experiment: Antifungal activity against Aspergillus fumigatus H237 assessed as decrease in 1, 3-beta-D-glucan cell wall content at 1 ug/ml after 48 hrs by aniline blue assay; format: functional, organism-based; procedure, shortened: as §2
Aspergillus fumigatus [16] = experiment: Antifungal activity against Aspergillus fumigatus H237 expressing dominant-active rasA assessed as decrease in 1, 3-beta-D-glucan cell wall content at 1 ug/ml after 48 hrs by aniline blue assay; format: functional, organism-based; procedure, shortened: as §2
Candida albicans = experiment: Antifungal activity against Candida albicans SC5314 assessed as decrease in chitin cell wall content at 4 ug/ml after 48 hrs; format: functional, organism-based
Aspergillus fumigatus [17] = experiment: Antifungal activity against cnaA deficient Aspergillus fumigatus Af293 assessed as increase in chitin cell wall content at 1 to 16 ug/ml after 48 hrs; format: functional, organism-based
Procedure, shortened: (§3)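 Nikkomycin Z dose series from 0 to 16 μg/ml, added to cultures of 10⁶ conidia/ml in RPMI 1640 for 48 h at 37°C, 250 rpm. Chitin was assayed on 5 mg of lyophilized mycelium by KOH hydrolysis at 130°C, then MBTH colorimetry at A650 against a glucosamine standard. Output is glucosamine equivalents (μg/ml), from biological triplicate.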

Aspergillus fumigatus [18] = experiment: Antifungal activity against crzA deficient Aspergillus fumigatus Af293 assessed as increase in chitin cell wall content at 1 to 16 ug/ml after 48 hrs; format: functional, organism-based; procedure, shortened: as §3
Aspergillus fumigatus [19] = experiment: Antifungal activity against rasA deficient Aspergillus fumigatus H237 assessed as increase in chitin cell wall content at 1 to 16 ug/ml after 48 hrs; format: functional, organism-based; procedure, shortened: as §3
Aspergillus fumigatus [20] = experiment: Antifungal activity against Aspergillus fumigatus H237 expressing dominant-active rasA assessed as increase in chitin cell wall content at 1 to 16 ug/ml after 48 hrs; format: functional, organism-based; procedure, shortened: as §3
Aspergillus fumigatus [21] = experiment: Antifungal activity against cnaA deficient Aspergillus fumigatus Af293 assessed as increase in chitin cell wall content at 16 ug/ml after 48 hrs; format: functional, organism-based; procedure, shortened: as §3
Aspergillus fumigatus [22] = experiment: Antifungal activity against crzA deficient Aspergillus fumigatus Af293 assessed as increase in chitin cell wall content at 16 ug/ml after 48 hrs; format: functional, organism-based; procedure, shortened: as §3
Aspergillus fumigatus [23] = experiment: Antifungal activity against rasA deficient Aspergillus fumigatus H237 assessed as increase in chitin cell wall content at 16 ug/ml after 48 hrs; format: functional, organism-based; procedure, shortened: as §3
Aspergillus fumigatus [24] = experiment: Antifungal activity against Aspergillus fumigatus H237 expressing dominant-active rasA assessed as increase in chitin cell wall content at 16 ug/ml after 48 hrs; format: functional, organism-based; procedure, shortened: as §3
Aspergillus fumigatus [25] = experiment: Antifungal activity against Aspergillus fumigatus H237 assessed as FICI in combination with caspofungin
Aspergillus fumigatus [26] = experiment: Antifungal activity against Aspergillus fumigatus Af293 assessed as FICI in combination with caspofungin
Aspergillus fumigatus [27] = experiment: Antifungal activity against rasA deficient Aspergillus fumigatus H237 assessed as FICI in combination with caspofungin
Aspergillus fumigatus [28] = experiment: Antifungal activity against cnaA deficient Aspergillus fumigatus Af293 assessed as FICI in combination with caspofungin
Aspergillus fumigatus [29] = experiment: Antifungal activity against crzA deficient Aspergillus fumigatus Af293 assessed as FICI in combination with caspofungin
Aspergillus fumigatus [30] = experiment: Antifungal activity against Aspergillus fumigatus H237 expressing rasA gene assessed as FICI in combination with caspofungin
Aspergillus fumigatus [31] = experiment: Antifungal activity against Aspergillus fumigatus Af293 expressing cnaA gene assessed as FICI in combination with caspofungin
Aspergillus fumigatus [32] = experiment: Antifungal activity against Aspergillus fumigatus Af293 expressing crzA gene assessed as FICI in combination with caspofungin
Aspergillus fumigatus [33] = experiment: Antifungal activity against Aspergillus fumigatus H237 expressing dominant-active rasA gene assessed as FICI in combination with caspofungin

CCCCCOc1ccc(-c2ccc(-c3ccc(C(=O)N[C@H]4C[C@@H](O)[C@@H](O)NC(=O)[C@@H]5[C@@H](O)[C@@H](C)CN5C(=O)[C@H]([C@@H](C)O)NC(=O)[C@H]([C@H](O)[C@@H](O)c5ccc(O)cc5)NC(=O)[C@@H]5C[C@@H](O)CN5C(=O)[C@H]([C@@H](C)O)NC4=O)cc3)cc2)cc1 [ANIDULAFUNGIN] ({pTerphenylCO(4''-OnC5H11)}-[Orn(4R-OH,5R-OH)]T[Hyp][hTyr(3S-OH,4S-OH)]T[Pro(3S-OH,4S-Me)]; lactam 1-C)
minimal effective concentration (Aspergillus fumigatus [1]): 0.0625 µg/mL
minimal effective concentration (Aspergillus fumigatus [2]): 0.0039 µg/mL
minimal effective concentration (Aspergillus fumigatus [3]): 0.0625 µg/mL
minimal effective concentration (Aspergillus fumigatus [4]): 0.0156 µg/mL
minimal effective concentration (Aspergillus fumigatus [5]): 0.125 µg/mL
minimal effective concentration (Aspergillus fumigatus [6]): 0.0625 µg/mL
minimal effective concentration (Aspergillus fumigatus [7]): 2 µg/mL
minimal effective concentration (Aspergillus fumigatus [8]): 0.125 µg/mL
minimal effective concentration (Aspergillus fumigatus [9]): 0.0156 µg/mL
Activity (Aspergillus fumigatus [10]): Active

CCCCCOc1ccc(-c2cc(-c3ccc(C(=O)N[C@H]4C[C@@H](O)[C@@H](O)NC(=O)[C@@H]5[C@@H](O)[C@@H](C)CN5C(=O)[C@H]([C@H](O)CC(N)=O)NC(=O)[C@H]([C@H](O)[C@@H](O)c5ccc(O)c(OS(=O)(=O)O)c5)NC(=O)[C@@H]5C[C@@H](O)CN5C(=O)[C@H]([C@@H](C)O)NC4=O)cc3)no2)cc1 [MICAFUNGIN] (X1-[Orn(4R-OH,5R-OH)]T[Hyp][hTyr(3S-OH,4S-OH,3'-OSO3H)][Gln(3R-OH)][Pro(3S-OH,4S-Me)]; lactam 1-C)
minimal effective concentration (Aspergillus fumigatus [1]): 0.125 µg/mL
minimal effective concentration (Aspergillus fumigatus [2]): 0.0039 µg/mL
minimal effective concentration (Aspergillus fumigatus [3]): 0.125 µg/mL
minimal effective concentration (Aspergillus fumigatus [4]): 0.0312 µg/mL
minimal effective concentration (Aspergillus fumigatus [5]): 0.0625 µg/mL
minimal effective concentration (Aspergillus fumigatus [6]): 0.125 µg/mL
minimal effective concentration (Aspergillus fumigatus [7]): > 4 µg/mL
minimal effective concentration (Aspergillus fumigatus [8]): 0.125 µg/mL
minimal effective concentration (Aspergillus fumigatus [9]): 0.0156 µg/mL
Activity (Aspergillus fumigatus [10]): Active

C[C@@H]([C@H](N)C(=O)N[C@H](C(=O)O)[C@H]1O[C@@H](n2ccc(=O)[nH]c2=O)[C@H](O)[C@@H]1O)[C@H](O)c1ccc(O)cn1 [NIKKOMYCIN]
minimal effective concentration (Aspergillus fumigatus [1]): 2 µg/mL
minimal effective concentration (Aspergillus fumigatus [2]): 0.125 µg/mL
minimal effective concentration (Aspergillus fumigatus [3]): 2 µg/mL
minimal effective concentration (Aspergillus fumigatus [4]): 0.5 µg/mL
minimal effective concentration (Aspergillus fumigatus [5]): 4 µg/mL
minimal effective concentration (Aspergillus fumigatus [6]): 4 µg/mL
minimal effective concentration (Aspergillus fumigatus [7]): 0.5 µg/mL
minimal effective concentration (Aspergillus fumigatus [8]): 2 µg/mL
minimal effective concentration (Aspergillus fumigatus [9]): 4 µg/mL
Activity (Aspergillus fumigatus [11]): inactive
Activity (Aspergillus fumigatus [12]): inactive
Activity (Aspergillus fumigatus [13]): inactive
Activity (Aspergillus fumigatus [14]): Active
Activity (Aspergillus fumigatus [15]): Active
Activity (Aspergillus fumigatus [16]): inactive
Activity (Candida albicans): Active
Activity (Aspergillus fumigatus [17]): inactive
Activity (Aspergillus fumigatus [18]): inactive
Activity (Aspergillus fumigatus [19]): inactive
Activity (Aspergillus fumigatus [20]): inactive
Activity (Aspergillus fumigatus [21]): inactive
Activity (Aspergillus fumigatus [22]): inactive
Activity (Aspergillus fumigatus [23]): inactive
Activity (Aspergillus fumigatus [24]): inactive
fractional inhibitory concentration index (FICI) (Aspergillus fumigatus [25]): 0.16
fractional inhibitory concentration index (FICI) (Aspergillus fumigatus [26]): 0.09
fractional inhibitory concentration index (FICI) (Aspergillus fumigatus [27]): 0.03
fractional inhibitory concentration index (FICI) (Aspergillus fumigatus [28]): 0.19
fractional inhibitory concentration index (FICI) (Aspergillus fumigatus [29]): 0.13
fractional inhibitory concentration index (FICI) (Aspergillus fumigatus [30]): 0.09
fractional inhibitory concentration index (FICI) (Aspergillus fumigatus [31]): 0.09
fractional inhibitory concentration index (FICI) (Aspergillus fumigatus [32]): 0.16
fractional inhibitory concentration index (FICI) (Aspergillus fumigatus [33]): 0.5

C=CC[C@@H]1/C=C(\C)C[C@H](C)C[C@H](OC)[C@H]2O[C@@](O)(C(=O)C(=O)N3CCCC[C@H]3C(=O)O[C@H](/C(C)=C/[C@@H]3CC[C@@H](O)[C@H](OC)C3)[C@H](C)[C@@H](O)CC1=O)[C@H](C)C[C@@H]2OC [TACROLIMUS ANHYDROUS]
minimal effective concentration (Aspergillus fumigatus [1]): 0.02 µg/mL
minimal effective concentration (Aspergillus fumigatus [2]): > 80 µg/mL
minimal effective concentration (Aspergillus fumigatus [3]): 0.02 µg/mL
minimal effective concentration (Aspergillus fumigatus [4]): 0.01 µg/mL
minimal effective concentration (Aspergillus fumigatus [5]): 0.02 µg/mL
minimal effective concentration (Aspergillus fumigatus [6]): 0.02 µg/mL
minimal effective concentration (Aspergillus fumigatus [7]): 0.001 µg/mL
minimal effective concentration (Aspergillus fumigatus [8]): 0.02 µg/mL
minimal effective concentration (Aspergillus fumigatus [9]): 0.01 µg/mL
